Measurements collected from several papers.
Each line is one published result; the experiments were not run side by side.
Organism: Enterococcus faecalis
Observed: microbial growth

Cc1ccc(C)n1-c1ccc(-c2nnc(-c3ccc(Br)cc3)[nH]2)cc1
MIC (broth dilution; ATCC14506; 18 h): 8 µg/mL

C/C(=C\c1ccc(O)cc1)C(=O)Nc1ccc(C(=O)N[C@@H](CC(N)=O)C(=O)Nc2ccc(C(=O)Nc3ccc(C(=O)Nc4ccc(C(=O)O)cc4)c(O)c3OC(C)C)cc2)cc1
MIC (ATCC29212): 0.5 µg/mL

Cc1ccc(C)n1-c1ccc(-c2nnc(-c3cccc([N+](=O)[O-])c3)[nH]2)cc1
MIC (broth dilution; ATCC14506; 18 h): 31.2 µg/mL

CNC(=O)c1cc(Oc2ccc(NC(=O)Nc3ccc(Cl)c(C(F)(F)F)c3)cc2)ccn1
MIC: > 100 µM

Clc1ccc(-c2nc3ccccc3[nH]2)cc1Cl
MIC (broth dilution; ATCC29212): 32 µg/mL

Cc1cc(=O)[nH]n1C(=O)c1ccc(-n2c(C)ccc2C)cc1
MIC (broth dilution; ATCC14506; 18 h): 125 µg/mL

Cc1ccc2nc(-c3ccc(F)cc3)[nH]c2c1
MIC (broth dilution; ATCC29212): 64 µg/mL

C/C(O)=C1\C(=O)C(CC(C)C)N(C(=O)CCCCCc2ccccc2)C1=O (centres unmarked)
MIC (broth dilution; ATCC33186): < 0.7 µg/mL

COc1ccc(-c2nc3ccc(C)cc3[nH]2)cc1OC
MIC (broth dilution; ATCC29212): 128 µg/mL

CO[C@@H](C(N)=O)[C@H](NC(=O)c1ccc(NC(=O)c2ccc(C#N)cc2)cc1)C(=O)Nc1ccc(C(=O)Nc2ccc(C(=O)Nc3ccc(C(=O)O)cc3)c(O)c2OC(C)C)cc1
MIC (ATCC29212): 0.125 µg/mL

C/C=C(\C)c1cc(OC(=O)c2c(C)c(Cl)c(O)c(Cl)c2O)c(C)c(O)c1C(=O)O
MIC (broth dilution; ATCC29212): > 64 µg/mL

CC(C)Oc1c(NC(=O)c2ccc(NC(=O)[C@H](CC(N)=O)NC(=O)c3ccc(NC(=O)c4ccc(C#N)cn4)cc3)cc2)ccc(C(=O)Nc2ccc(C(=O)O)cc2)c1O
MIC (ATCC29212): 0.125 µg/mL

COc1cccc(-c2nc3ccccc3n2Cc2ccccc2)c1
MIC (broth dilution; ATCC29212): 64 µg/mL

CC1(C)S[C@@H]2[C@H](NC(=O)[C@H](N)c3ccccc3)C(=O)N2[C@H]1C(=O)O
MIC (broth dilution; ATCC29212): 1 µg/mL

Cc1ccc(C)n1-c1ccc(-c2nnc(-c3ccccc3Cl)[nH]2)cc1
MIC (broth dilution; ATCC14506; 18 h): 16 µg/mL

Cc1ccc2nc(-c3ccc([N+](=O)[O-])cc3)n(Cc3ccccc3)c2c1
MIC (broth dilution; ATCC29212): 8 µg/mL

O=C(O)c1cn(C2CC2)c2cc(N3CCNCC3)c(F)cc2c1=O
MIC (broth dilution; ATCC14506; 18 h): < 5 µg/mL

C/C=C(\C)c1cc(OC(=O)c2c(O)c(C)c(O)c(Cl)c2/C(C)=C/C)c(C)c(O)c1C(=O)O
MIC (broth dilution; ATCC29212): 64 µg/mL

Cc1ccc(C)n1-c1ccc(-c2nnc(-c3ccc(N(C)C)cc3)[nH]2)cc1
MIC (broth dilution; ATCC14506; 18 h): 31.2 µg/mL

Cc1ccc2nc(-c3ccc(Cl)cc3)n(Cc3ccccc3)c2c1
MIC (broth dilution; ATCC29212): 16 µg/mL
